# Where “and” joins values, the source holds several entries; their conditions need not be identical. Equal values may be shown once.
# How the values were obtained:
# [1] = Solubility in aqueous buffers; format: physicochemical; conditions: dissolved in DMSO to 135 μM for MST
# SW480^cld1 cells = test: Cell viability; format: cell-based, human
# Procedure, shortened: (§1)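 Claudin-1-overexpressing SW480cld1 and SW620 cells grown in RPMI with 10% FBS and exposed for 72 hours to a range of test compound concentrations. Viability measured by PrestoBlue reagent. EC50 calculated from the concentration–viability data.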
# SW480 cells = test: Cell viability; format: cell-based, human; conditions: even at 25μM
# SW620 xenograft tumor = test: Subcutaneous xenograft tumor study; format: in vivo, athymic nude mice
# SW620 cells [2] = test: Transwell matrigel invasion assay; format: cell-based, human; conditions: PDS-0330 25μM; P < 0.0001 vs control and 20A
# HCT116 cells = test: Cell viability; format: cell-based, human; conditions: claudin-1 deficient HCT116 cells; 72 hours
# Procedure, shortened: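 Cells maintained in RPMI plus 10% FBS. Viability read with PrestoBlue reagent per kit protocol after 72 h exposure to test compound.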
# [3] = Tissue bio-distribution in mice; format: in vivo; conditions: mouse, 5 mg/kg
# [4] = system: SW480^cld1 xenograft tumor; test: Subcutaneous xenograft tumor study; format: in vivo, athymic nude mice
# Procedure, shortened: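 Cells implanted subcutaneously in athymic nude mice, n = 5 per group, vehicle controls. For SW480cld1 with I-6, once-weekly dosing started 10 days after implantation, once tumors were palpable, for two weeks. Caliper volume over time, formula […]. Ki67 and cleaved PARP by IHC. Behavior and body weight monitored.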
# [5] = system: claudin-1 overexpressed PDX tumor; test: Chemo-resistant patient-derived xenograft; format: in vivo, athymic nude mice
# Procedure, shortened: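 Chemo-resistant PDX tumor fragments (~2mm3) implanted subcutaneously in 6-week-old athymic nude mice. Once tumors were palpable, dosed once weekly for four weeks (n=5 mice/group), vehicle controls included. Caliper volume from […], tracked over time. Tumor sections stained by IHC for Ki67 and cleaved PARP.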
# SW620^1C cells = test: Anoikis-induced apoptosis assay; format: cell-based, human; conditions: claudin-1 knockdown SW620^1C
# Procedure, shortened: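 Anoikis induced by plating cells on poly-HEMA-coated culture plates. Apoptosis quantified with a cell death detection ELISA. Parental lines were cultured in RPMI with 10% FBS. Claudin-1-overexpressing SW480 and claudin-1-knockdown SW620 derivatives were used.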
# human claudin-1 = biological target: T1, human claudin-1 (Homo sapiens, UniProt O95832); test: Microscale thermophoresis; format: binding
# T1 sequence (O95832 1-211): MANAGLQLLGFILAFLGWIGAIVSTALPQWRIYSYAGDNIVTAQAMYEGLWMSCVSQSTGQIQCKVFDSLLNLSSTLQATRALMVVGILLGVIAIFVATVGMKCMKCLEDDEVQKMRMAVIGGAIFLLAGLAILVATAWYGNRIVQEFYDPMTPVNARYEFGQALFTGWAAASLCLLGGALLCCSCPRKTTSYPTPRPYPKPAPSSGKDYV
# [6] = Metabolic stability, phase I; format: in vitro ADME, human
# Procedure, shortened: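 Phase I stability in human liver microsomes (20 mg/ml stock), 100 mM potassium phosphate pH 7.4, 10 mM MgCl2, 2 mM NADPH. Mix pre-incubated 10 min at 37 °C. Output is percent parent remaining per time point. Elimination rate constant taken from first-order plot of ln area ratio versus time.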
# [7] = system: trypsinized human claudin-1; test: Microscale thermophoresis; format: binding; conditions: 25 °C, at concentrations shown to bind wild-type claudin-1
# Procedure, shortened: (§2)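 Microscale thermophoresis at 25 °C with 1 μM Cy3-labeled, detergent-purified claudin (human claudin-19, mouse claudin-4 or trypsinized human claudin-1) in HEPES pH 7.4/100 mM NaCl buffer. Test compound dissolved in DMSO and titrated from 135 μM to 4.1 nM. Affinity derived from duplicate acquisitions.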
# SW620 cells [8] = test: Cell viability; format: cell-based, human
# Procedure, shortened: as §1
# human claudin-19 = biological target: T2, human claudin-19 (Homo sapiens, UniProt Q8N6F1); test: Microscale thermophoresis; format: binding; conditions: 25 °C, duplicate acquisitions
# T2 sequence (Q8N6F1 1-224): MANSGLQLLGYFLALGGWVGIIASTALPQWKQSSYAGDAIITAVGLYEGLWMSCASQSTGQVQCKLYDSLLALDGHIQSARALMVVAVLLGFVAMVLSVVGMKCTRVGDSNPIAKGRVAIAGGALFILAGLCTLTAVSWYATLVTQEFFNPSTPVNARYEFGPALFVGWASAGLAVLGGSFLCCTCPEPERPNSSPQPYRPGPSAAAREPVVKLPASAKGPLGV
# Procedure, shortened: as §2
# [9] = system: pSrc, pAkt, Bcl2, Bcl-xL, survivin, cleaved PARP in SW620 and SW480^cld1 cells; test: Immunoblotting of signaling and apoptosis markers; format: cell-based, human; conditions: PDS-0330 12.5 and 25μM
# Procedure, shortened: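 Treated cells (vehicle or 12.5 and 25 μM) lysed. 10–30 μg protein per lane resolved by SDS-PAGE and immunoblotted, with enhanced chemiluminescence detection on film. Antibodies included p-Src (Tyr416), pAkt and total Akt, with GAPDH or β-actin as loading reference.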
# [10] = PDS-0330 5mg/Kg and 10mg/Kg vs vehicle
# [11] = PDS-0330 5mg/kg and 10mg/kg once/week for four weeks
compound,measurement,setting,value
"O=C(NC(=S)Nc1ccc(-c2nc3ccccc3o2)cc1)c1ccc2ccccc2c1 [PDS-0330, N-((4-(benzo[d]oxazol-2-yl)phenyl)carbamothioyl)-2-naphthamide]",solubility in aqueous buffers,[1],limited solubility
same,EC50,"SW480^cld1 cells; Homo sapiens, 72 h, read-out: EC50, cell viability",8.4 µM
same,"CI index, % cell survival in combination with 5-FU",SW480^cld1 cells; PDS-0330 with 5-FU (5μM),< 1
same,impact on SW480 cells,SW480 cells,no significant impact
same,"apoptosis in tumors (cleaved PARP, BclxL, survivin)",SW620 xenograft tumor; PDS-0330 5mg/Kg and 10mg/Kg,increase in apoptosis
same,proliferation in tumors (Ki67),SW620 xenograft tumor; PDS-0330 5mg/Kg and 10mg/Kg,reduced proliferation
same,tumor volume and weight,SW620 xenograft tumor; [10],significant reduction
same,"tumor volume, combination with 5-FU",SW620 xenograft tumor; PDS-0330 and 5-FU in combination vs either alone,substantial reduction
same,cell invasion,SW620 cells [2],significantly inhibited
same,effect on cell growth/survival,HCT116 cells,no effect
same,concentration at 2 h,"[3]; both, liver, ip",277 ng/g
same,concentration at 8 h,"[3]; both, liver, ip",807 ng/g
same,concentration at 2 h,"[3]; both, liver, po",17 ng/g
same,concentration at 8 h,"[3]; both, liver, po",5.8 ng/g
same,concentration at 24 h,"[3]; both, liver, po",10.5 ng/g
same,concentration at 24 h,"[3]; both, lungs, ip",93.7 ng/g
same,concentration at 24 h,"[3]; both, lungs, po",519 ng/g
same,concentration at 24 h,"[3]; liver, ip",407 ng/g
same,concentration at 2 h,"[3]; lungs, ip",338 ng/g
same,concentration at 8 h,"[3]; lungs, ip",76.9 ng/g
same,concentration at 2 h,"[3]; lungs, po",5 ng/g
same,concentration at 8 h,"[3]; lungs, po",473 ng/g
same,"apoptosis in tumors (cleaved PARP, BclxL, survivin)",[4]; PDS-0330 5mg/Kg and 10mg/Kg,increase in apoptosis
same,proliferation in tumors (Ki67),[4]; PDS-0330 5mg/Kg and 10mg/Kg,reduced proliferation
same,tumor volume and weight,[4]; [10],significant reduction
same,"apoptosis in tumors (cleaved PARP, Bcl-xL, survivin)",[5]; PDS-0330 5mg/kg and 10mg/kg,increase in apoptosis
same,proliferation in tumors (Ki67),[5]; PDS-0330 5mg/kg and 10mg/kg,decreased proliferation
same,mean tumor volume and tumor weight,[5]; [11],significantly reduced
same,primary tumor growth,[5]; [11],reduced primary tumor growth in a statistically significant manner
same,resistance to anoikis,SW620^1C cells,not affecting
same,Hill coefficient,human claudin-1; 37°C,~ 5 and 4.5
same,Kd,"human claudin-1; binding affinity, 37°C, fit to Hill-Langmuir equation",44.9 ± 5.6 µM
same,Kd,"human claudin-1; equilibrium dissociation constant (Kd), Cy3-labeled human claudin-1, 25 °C, eight independent acquisitions",22.9 ± 3 µM
same,"binding affinity to other claudin subtypes, fold lower than claudin-1",human claudin-1; human claudin-19 and mouse claudin-4 vs human claudin-1,~ 4 fold
same,drug remaining after 60 min,"[6]; HLM, phase I metabolism, 60 min",90%
same,metabolism in the presence of HLM,[6]; phase I,< 15%
same,binding to trypsinized and labeled claudin-1,[7],no detectable binding
same,EC50,"SW620 cells [8]; Homo sapiens, SW-620, 72 h, read-out: EC50, cell viability",9.3 µM
same,"CI index, % cell survival in combination with 5-FU",SW620 cells [8]; PDS-0330 with 5-FU (5μM),< 1
same,effect with oxaliplatin on cell survival,SW620 cells [8]; PDS-0330 with oxaliplatin (1μM),synergistic effect
same,Kd,human claudin-19,157 µM and ≥ 100 µM
same,Akt activation,[9],suppressing Akt activation
same,Bcl-2 and Bcl-xL expression,[9],inhibiting
same,"anti-apoptotic proteins Bcl2, Bcl-xL and Survivin",[9]; SW480^cld1 and SW620,decrease
same,apoptotic protein cleaved PARP,[9]; SW480^cld1 and SW620,increase
same,Src phosphorylation,[9]; SW620 and SW480^cld1,prevents Src phosphorylation

# From publication PMC10824272 (Biomedicine & pharmacotherapy = Biomedecine & …, 2023)
